Columns and labels:
[1] = target: T1, HsDcpS (Homo sapiens, UniProt Q96C86); assay: HPLC analysis of cap analog hydrolysis by recombinant DcpS; format: biochemical; conditions: for Hydrolysis by DcpS (HPLC, Figure 3): 60 min or 24 h; for Hydrolysis by DcpS (HPLC): up to 24 h
T1 sequence (Q96C86 1-337): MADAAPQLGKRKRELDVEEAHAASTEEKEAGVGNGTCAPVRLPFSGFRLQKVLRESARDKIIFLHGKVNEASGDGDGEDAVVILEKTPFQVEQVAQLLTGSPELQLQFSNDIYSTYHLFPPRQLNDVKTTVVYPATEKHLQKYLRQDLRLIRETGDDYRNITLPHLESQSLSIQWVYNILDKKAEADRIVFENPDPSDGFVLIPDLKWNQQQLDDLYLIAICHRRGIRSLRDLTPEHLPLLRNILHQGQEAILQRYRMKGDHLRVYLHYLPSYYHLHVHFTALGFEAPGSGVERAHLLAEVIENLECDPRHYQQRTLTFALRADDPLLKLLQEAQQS
Method in brief: (§1)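 His-tagged recombinant enzyme was expressed in E. coli and purified by Ni-NTA and gel filtration. Cap analog (15 μM) was preincubated 10 min, then DcpS was added at 0.02 or 0.2 μM. Buffers were Tris/MgAc/(NH4)2SO4 at 37 °C, or Tris/KCl/EDTA/DTT at 20 °C. Aliquots were taken at 5–60 min and 24 h and heat-stopped (97 °C, 2.5 min). Reverse-phase HPLC used a methanol/KH2PO4 gradient with A260 and fluorescence detection. Products were identified by retention time, and % substrate hydrolyzed was recorded.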

[2] = target: T2, AsDcpS (Ascaris suum, UniProt D3K0N9); assay: HPLC analysis of cap analog hydrolysis by recombinant DcpS; format: biochemical, A. suum; conditions: 15 μM substrate; for Hydrolysis by DcpS (HPLC): up to 24 h
T2 sequence (D3K0N9 whole entry): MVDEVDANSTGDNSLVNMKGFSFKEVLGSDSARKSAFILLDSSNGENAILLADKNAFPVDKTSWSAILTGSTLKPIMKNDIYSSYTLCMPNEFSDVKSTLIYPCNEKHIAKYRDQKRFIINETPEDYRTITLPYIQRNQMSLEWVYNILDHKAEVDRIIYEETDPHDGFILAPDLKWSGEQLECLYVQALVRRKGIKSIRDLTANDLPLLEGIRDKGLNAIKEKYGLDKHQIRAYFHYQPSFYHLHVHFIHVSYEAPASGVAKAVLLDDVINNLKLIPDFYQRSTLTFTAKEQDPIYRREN

[3] = target: T3, CeDcpS (Caenorhabditis elegans, UniProt G5EFS4); assay: HPLC analysis of cap analog hydrolysis by recombinant DcpS; format: biochemical, C. elegans; conditions: 15 μM substrate; for Hydrolysis by DcpS (HPLC): up to 24 h
T3 sequence (G5EFS4 1-311): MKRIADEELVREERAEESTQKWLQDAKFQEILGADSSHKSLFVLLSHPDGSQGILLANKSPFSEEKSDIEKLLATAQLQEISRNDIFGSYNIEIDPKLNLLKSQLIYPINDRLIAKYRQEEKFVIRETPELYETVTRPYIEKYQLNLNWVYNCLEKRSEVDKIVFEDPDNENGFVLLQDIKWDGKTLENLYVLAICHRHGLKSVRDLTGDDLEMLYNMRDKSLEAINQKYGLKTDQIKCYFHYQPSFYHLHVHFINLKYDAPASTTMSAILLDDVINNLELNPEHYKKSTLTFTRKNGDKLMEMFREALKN
Method in brief: as §1

[4] = target: T2, AsDcpS; assay: Fluorescence titration; format: binding, A. suum; conditions: for Equilibrium association constant KAS, AsDcpS: 20 °C, 50 mM Tris HCl, 200 mM KCl, 0.5 mM EDTA, 1 mM DTT, pH 7.6
[5] = target: T3, CeDcpS; assay: Fluorescence titration; format: binding, C. elegans; conditions: for Equilibrium association constant KAS, CeDcpS: 20 °C, 50 mM Tris HCl, 200 mM KCl, 0.5 mM EDTA, 1 mM DTT, pH 7.6
Method in brief: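 His-tagged CeDcpS was expressed in E. coli and purified by Ni-NTA and gel filtration. Binding was read as quenching of intrinsic Trp fluorescence using time-synchronized titration. Ligand solutions of increasing concentration (5 μM–2 mM) were added to 0.2 μM initial protein. Excitation was 280 nm and emission 340 nm, corrected for dilution and inner filter. KAS was fitted by non-linear regression and reported as a weighted average of 3–5 titrations.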

[6] = target: T4, ScDcpS (Saccharomyces cerevisiae, UniProt Q06151); assay: HPLC analysis of cap analog hydrolysis by recombinant DcpS; format: biochemical, S. cerevisiae; conditions: 15 μM substrate; for Hydrolysis by DcpS (HPLC): up to 24 h
T4 sequence (Q06151 whole entry): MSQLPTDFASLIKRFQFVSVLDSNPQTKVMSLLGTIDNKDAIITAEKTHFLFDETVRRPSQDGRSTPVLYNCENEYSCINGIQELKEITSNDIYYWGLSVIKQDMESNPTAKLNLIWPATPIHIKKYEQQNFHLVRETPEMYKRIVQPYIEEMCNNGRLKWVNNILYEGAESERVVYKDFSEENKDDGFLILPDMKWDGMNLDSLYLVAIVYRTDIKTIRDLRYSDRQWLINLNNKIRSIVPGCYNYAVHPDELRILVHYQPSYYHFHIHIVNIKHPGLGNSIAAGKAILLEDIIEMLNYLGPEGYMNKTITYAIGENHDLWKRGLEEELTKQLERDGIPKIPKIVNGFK
Method in brief: as §1

[7] = target: T1, HsDcpS; assay: Fluorescence titration; format: binding; conditions: ratio of KAS values
[8] = target: T1, HsDcpS; assay: Inhibition of DcpS hydrolysis of m^7GpppG, HPLC; format: biochemical
[9] = target: T2, AsDcpS; assay: Inhibition of DcpS hydrolysis of m^7GpppG, HPLC; format: biochemical, A. suum
[10] = target: T3, CeDcpS; assay: Inhibition of DcpS hydrolysis of m^7GpppG, HPLC; format: biochemical, C. elegans
Method in brief: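 Recombinant His-tagged C. elegans DcpS was expressed in E. coli and purified by Ni-NTA and gel filtration. Enzyme at 0.02 μM, m7GpppG 15 μM, test compound 0.1–50 μM, in 50 mM Tris HCl, 200 mM KCl, 0.5 mM EDTA, 1 mM DTT, pH 7.6. Preincubated 10 min, reacted 10 min at 20 °C, heat-stopped, products by reverse-phase HPLC. IC50 taken from conversion versus concentration; Ki from tight-binding competitive equation.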

[11] = target: T4, ScDcpS; assay: Inhibition of DcpS hydrolysis of m^7GpppG, HPLC; format: biochemical, S. cerevisiae
Method in brief: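 Yeast DcpS (His-tagged, E. coli-expressed, Ni-NTA plus gel filtration) used at 0.10 μM to give 50% uninhibited conversion in 10 min. Substrate m7GpppG 15 μM; test compound 0.1–50 μM; buffer 50 mM Tris HCl, 200 mM KCl, 0.5 mM EDTA, 1 mM DTT, pH 7.6; 20 °C. Stopped at 97 °C for 2.5 min, analysed by reverse-phase HPLC. IC50 from substrate-conversion plot; Ki via tight-binding competitive equation.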

[12] = target: T1, HsDcpS; conditions: 20 °C, 50 mM Tris HCl, 200 mM KCl, 0.5 mM EDTA, 1 mM DTT, pH 7.6; cited from earlier work
[13] = tested on: recombinant C. elegans decapping scavenger; assay: Competitor inhibition of CeDcpS hydrolytic activity; format: biochemical
[14] = target: T3, CeDcpS; conditions: substrate of CeDcpS; cited from earlier work
[15] = target: T4, ScDcpS; conditions: substrate of ScDcpS; cited from earlier work
[16] = condition (2): 20 °C, pH 7.6, 15 μM substrate, 0.02 μM DcpS
[17] = condition (2): 20 °C, pH 7.6, 0.02 μM DcpS
[18] = condition (1): 37 °C, pH 8.0, 15 μM substrate, 0.02 or 0.2 μM DcpS
[19] = condition (2): 20 °C, pH 7.6, 15 μM substrate, 0.2 μM DcpS
[20] = condition (1): 37 °C, pH 8.0, 0.02 or 0.2 μM DcpS
[21] = condition (2): 20 °C, pH 7.6, 0.2 μM DcpS
[22] = condition (2), 0.02 μM DcpS, Figure 3
[23] = after 60 min, 20 °C, pH 7.6, 0.02 μM DcpS

Compound	Hydrolysis by DcpS (HPLC, Figure 3) [2, 17]	Hydrolysis by DcpS (HPLC, Figure 3) [3, 17]	Equilibrium association constant KAS, AsDcpS [4] [µM⁻¹]	Equilibrium association constant KAS, CeDcpS [5] [µM⁻¹]	Hydrolysis by DcpS (HPLC) [1, 18]	Hydrolysis by DcpS (HPLC) [1, 19]	Hydrolysis by DcpS (HPLC) [2, 20]	Hydrolysis by DcpS (HPLC) [2, 21]	Hydrolysis by DcpS (HPLC) [3, 20]	Hydrolysis by DcpS (HPLC) [3, 21]	Hydrolysis by DcpS (HPLC) [6, 20]	Hydrolysis by DcpS (HPLC) [6, 21]	also measured
Nc1nc2c(ncn2[C@@H]2O[C@H](COP(=O)(O)OP(=O)(O)OP(=O)(O)OC[C@H]3O[C@@H](n4cnc5c(=O)[nH]c(N)nc54)[C@H](O)[C@@H]3O)[C@@H](O)[C@H]2O)c(=O)[nH]1 [GpppG]	does not occur	much slower as compared to m^7GpppG											Hydrolysis by DcpS (HPLC, Figure 3) [1, 16]: does not occur
CN(C)c1nc2c(c(=O)[nH]1)[n+](C)cn2[C@@H]1O[C@H](COP(=O)(O)OP(=O)(O)O)[C@@H](O)[C@H]1O [m3^2,2,7GDP, 2,2,7-trimethylguanosine diphosphate]			0.53 ± 0.16	1.44 ± 0.26	not degraded	resistant to cleavage	not degraded	resistant to cleavage	not degraded	resistant to cleavage	not degraded	resistant to cleavage	
CN(C)c1nc2c(c(=O)[nH]1)[n+](C)cn2[C@@H]1O[C@H](COP(=O)(O)O)[C@@H](O)[C@H]1O [m3^2,2,7GMP]			0.28 ± 0.27	2.88 ± 0.67									
CN(C)c1nc2c(c(=O)[nH]1)[n+](C)cn2[C@@H]1O[C@H](COP(=O)(O)OP(=O)(O)OP(=O)(O)O)[C@@H](O)[C@H]1O [m3^2,2,7GTP]	have activity	have activity											
C[n+]1cn([C@@H]2O[C@H](COP(=O)(O)OP(=O)([O-])O)[C@@H](O)[C@H]2O)c2nc(N)[nH]c(=O)c21 [m^7GDP, 7-methylguanosine diphosphate]					not degraded	resistant to cleavage	not degraded	resistant to cleavage	not degraded	resistant to cleavage	not degraded	resistant to cleavage	Fold higher affinity of human DcpS compared to m^7GMP [7]: 6 fold; Kd [4]: 5.4 nM; Kd [5]: 10.3 nM; IC50 [8]: 4170 ± 500 nM; IC50 [9]: 1440 ± 110 nM; IC50 [10]: 2170 ± 130 nM; Ki [10]: 156 ± 20 nM; IC50 [11]: 3950 ± 230 nM; Ki [11]: 36 ± 2 nM; Equilibrium association constant KAS, HsDcpS [12]: 114 ± 8 µM⁻¹
C[n+]1cn([C@@H]2O[C@H](COP(=O)(O)O)[C@@H](O)[C@H]2O)c2nc(N)[nH]c(=O)c21 [m^7GMP, 7-methylguanosine monophosphate]			26.35 ± 1.84	8.00 ± 0.65									Competitor concentration for 50% inhibition, fold higher than for m^7GDP [13]: about 20 fold; Equilibrium association constant KAS, HsDcpS [12]: 19 ± 1 µM⁻¹
Cn1c[n+]([C@@H]2O[C@H](COP(=O)([O-])OP(=O)(O)OP(=O)(O)O)[C@@H](O)[C@H]2O)c2nc(N)[nH]c(=O)c21 [m^7GTP]	efficiently hydrolyzed	efficiently hydrolyzed											Rate of degradation by HsDcpS, fold slower than by AsDcpS and CeDcpS [1, 22]: 2 fold; Hydrolysis by DcpS (HPLC, Figure 3) [1, 16]: efficiently hydrolyzed
Cn1c[n+]([C@@H]2O[C@H](COP(=O)(O)OP(=O)([O-])OP(=O)(O)OC[C@H]3O[C@@H](n4cnc5c(=O)[nH]c(N)nc54)[C@H](O)[C@@H]3O)[C@@H](O)[C@H]2O)c2nc(N)[nH]c(=O)c21 [m^7GpppG]					very fast		very fast		very fast		very fast		Extent of decapping (% of hydrolyzed substrate) ([1]; after 60 min, 20 °C, pH 7.6, 15 μM substrate, 0.02 μM DcpS): 95%; Cleavage efficiency by HsDcpS, fold higher than m^7GTP [1, 22]: ~ 2 fold; Time to complete conversion of the substrate to products [1, 19]: less than 3 minutes; Extent of decapping (% of hydrolyzed substrate) [2, 23]: 95%; Time to complete conversion of the substrate to products [2, 21]: less than 3 minutes; Extent of decapping (% of hydrolyzed substrate) [3, 23]: 95%; Time to complete conversion of the substrate to products [3, 21]: less than 3 minutes; Time to complete conversion of the substrate to products [6, 21]: less than 3 minutes; Km [14]: 1.17 ± 0.14 µM; Km [15]: 0.14 µM
C[n+]1cn([C@@H]2O[C@H](COP(=O)(O)OP(=O)(O)OP(=O)(O)OC[C@H]3O[C@@H](n4c[n+](C)c5c(=O)[nH]c(N)nc54)[C@H](O)[C@@H]3O)[C@@H](O)[C@H]2O)c2nc(N)[nH]c(=O)c21 [m^7Gpppm^7G]						significantly slower than that of m^7GpppG		significantly slower than that of m^7GpppG		significantly slower than that of m^7GpppG		significantly slower than that of m^7GpppG	

— article PMC3495079 (Biochemistry, 2012)
